Measured values published in ChEMBL document CHEMBL1154253, “Synthesis and serotonin transporter activity of sulphur-substituted alpha-alkyl phenethylamines as a new class of anticancer agents” (Eur J Med Chem, 2009).
pEC50, pIC50: −log10 of the molar value. Values after ≈ are worked out from the molar mass of the structure shown.

Columns and labels:
DG-75 = assay: Antiproliferative activity against human DG75 cells after 24 to 72 hrs by alamar blue assay; assay type: functional, cell-based
Method in brief: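 Cells seeded at 1–5 × 10⁴ per well and exposed to compound for the stated time. Alamar Blue was then added, followed by 4–6 h incubation at 37 °C in the dark. Fluorescence was read at excitation 544 nm and emission 590 nm. Medium-plus-dye background was subtracted, and untreated cells were set as 100% viability. Readings were in triplicate on two independent days.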

HL-60 = assay: Antiproliferative activity against human HL60 cells after 24 hrs by alamar blue assay; assay type: functional, cell-based; details: HL-60, 24 h
[1] = Antiproliferative activity against human MUTU-I cells after 24 hrs by alamar blue assay
SH-SY5Y = assay: Cytotoxicity against human SH-SY5Y cells after 48 hrs by neutral red assay; assay type: functional, cell-based; details: for EC50: read-out: pEC50 (converted); for pEC50: read-out: EC50
[2] = biological target: T1, Sodium-dependent serotonin transporter (Rattus norvegicus, UniProt P31652); assay: Inhibition of [3H]5-HT reuptake at rat SERT expressed in HEK293 cells after 2 mins by liquid scintillation counting; assay type: cell-based
T1 sequence (P31652 whole entry): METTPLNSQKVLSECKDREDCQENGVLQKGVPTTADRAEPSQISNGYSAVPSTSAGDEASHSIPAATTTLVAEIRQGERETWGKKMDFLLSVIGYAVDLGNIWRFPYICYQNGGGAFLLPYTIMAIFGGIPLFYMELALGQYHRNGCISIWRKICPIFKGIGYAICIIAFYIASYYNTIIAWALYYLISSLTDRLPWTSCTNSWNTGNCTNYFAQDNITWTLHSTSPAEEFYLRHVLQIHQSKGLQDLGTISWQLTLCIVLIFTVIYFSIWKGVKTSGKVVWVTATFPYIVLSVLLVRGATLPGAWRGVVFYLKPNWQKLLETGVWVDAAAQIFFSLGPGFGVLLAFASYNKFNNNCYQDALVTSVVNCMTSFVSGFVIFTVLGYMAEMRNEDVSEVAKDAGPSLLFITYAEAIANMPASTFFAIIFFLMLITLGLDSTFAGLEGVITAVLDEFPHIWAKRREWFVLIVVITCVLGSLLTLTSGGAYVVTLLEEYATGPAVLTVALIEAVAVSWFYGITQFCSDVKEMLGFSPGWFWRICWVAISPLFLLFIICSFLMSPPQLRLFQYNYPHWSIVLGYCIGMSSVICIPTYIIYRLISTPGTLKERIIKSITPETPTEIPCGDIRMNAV

HEK293 = assay: Cytotoxicity against human HEK293 cells after 48 hrs by neutral red assay; assay type: cell-based; details: HEK293, 48 h, read-out: pEC50 (converted)
Method in brief: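 Neutral Red uptake: 5 × 10⁴ cells/well grown 24–36 h to sub-confluence, then treated 48 h. Cells incubated 3 ± 1 h with NR dye, washed and solubilised in 50% ethanol–1% acetic acid, and absorbance read at 540 nm (690 nm background). Viability given as % of vehicle-treated cells. pEC50 obtained by sigmoidal regression (Hill slope 1) using 4 concentrations in triplicate on two independent days. SERT-line values compared with parental HEK293 by two-way ANOVA with Bonferroni test. Sodium azide 30 mM and Triton-X 2% as positive controls.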

[3] = biological target: T1, Sodium-dependent serotonin transporter; assay: Inhibition of [3H]5-HT uptake at SERT in rat brain synaptosome; assay type: tissue-based
[4] = biological target: Sodium-dependent dopamine transporter (Homo sapiens, UniProt Q01959); assay: Inhibition of human dopamine transporter
Sodium-dependent dopamine transporter, sequence (Q01959 whole entry): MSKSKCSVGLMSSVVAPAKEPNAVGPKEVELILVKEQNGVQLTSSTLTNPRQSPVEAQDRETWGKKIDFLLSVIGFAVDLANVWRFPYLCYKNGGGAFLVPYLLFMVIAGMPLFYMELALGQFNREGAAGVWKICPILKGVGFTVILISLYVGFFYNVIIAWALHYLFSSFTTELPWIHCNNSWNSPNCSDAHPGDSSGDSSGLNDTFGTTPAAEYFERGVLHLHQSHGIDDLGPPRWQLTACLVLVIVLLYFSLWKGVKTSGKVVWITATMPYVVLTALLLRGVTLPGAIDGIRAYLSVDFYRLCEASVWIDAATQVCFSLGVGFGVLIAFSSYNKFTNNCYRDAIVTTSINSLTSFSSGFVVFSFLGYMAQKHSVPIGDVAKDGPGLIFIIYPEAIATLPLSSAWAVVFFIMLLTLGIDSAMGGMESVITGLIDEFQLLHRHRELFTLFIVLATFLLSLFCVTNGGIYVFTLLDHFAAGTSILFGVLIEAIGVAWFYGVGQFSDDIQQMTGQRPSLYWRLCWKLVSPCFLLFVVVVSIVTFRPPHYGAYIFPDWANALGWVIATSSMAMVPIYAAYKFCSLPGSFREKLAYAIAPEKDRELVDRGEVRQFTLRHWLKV

[5] = biological target: Sodium-dependent noradrenaline transporter (Homo sapiens, UniProt P23975); assay: Inhibition of human noradrenaline transporter
Sodium-dependent noradrenaline transporter, sequence (P23975 whole entry): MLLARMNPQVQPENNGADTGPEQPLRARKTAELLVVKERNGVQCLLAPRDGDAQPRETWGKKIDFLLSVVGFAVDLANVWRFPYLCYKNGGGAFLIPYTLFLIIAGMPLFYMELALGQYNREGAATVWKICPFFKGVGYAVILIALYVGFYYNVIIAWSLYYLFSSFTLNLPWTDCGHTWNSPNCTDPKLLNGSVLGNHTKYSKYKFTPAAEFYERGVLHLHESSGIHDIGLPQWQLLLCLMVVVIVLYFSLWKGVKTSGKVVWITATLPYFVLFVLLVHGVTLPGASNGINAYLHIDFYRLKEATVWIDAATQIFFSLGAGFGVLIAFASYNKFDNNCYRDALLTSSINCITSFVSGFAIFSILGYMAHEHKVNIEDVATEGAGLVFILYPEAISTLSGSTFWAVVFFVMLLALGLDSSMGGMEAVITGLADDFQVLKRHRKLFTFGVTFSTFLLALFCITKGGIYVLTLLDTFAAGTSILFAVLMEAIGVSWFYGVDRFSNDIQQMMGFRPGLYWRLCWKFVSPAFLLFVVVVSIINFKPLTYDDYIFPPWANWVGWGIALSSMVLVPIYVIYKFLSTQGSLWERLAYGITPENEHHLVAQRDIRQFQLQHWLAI

[6] = biological target: Sodium-dependent serotonin transporter (Rattus norvegicus) (UniProt P31652); assay: Inhibition of [3H]5-HT reuptake at rat SERT expressed in HEK293 cells assessed as serotonin reuptake at 100 uM after 2 mins by liquid scintillation counting; assay type: cell-based; design: scale not given: the % may be the effect or the level left
Sodium-dependent serotonin transporter (Rattus norvegicus), sequence (P31652 whole entry): as the sequence (P31652 whole entry) above

[7] = biological target: Sodium-dependent serotonin transporter (Rattus norvegicus) (UniProt P31652); assay: Inhibition of [3H]5-HT reuptake at rat SERT expressed in HEK293 cells assessed as serotonin reuptake at […] after 2 mins by liquid scintillation counting; assay type: cell-based; design: scale not given: the % may be the effect or the level left
[8] = biological target: Sodium-dependent serotonin transporter (Rattus norvegicus) (UniProt P31652); assay: Inhibition of [3H]5-HT reuptake at rat SERT expressed in HEK293 cells assessed as serotonin reuptake at 10 uM after 2 mins by liquid scintillation counting; assay type: cell-based; design: scale not given: the % may be the effect or the level left
Method in brief: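 HEK293 TREx cells stably carrying rat SERT-FLAG were plated on poly-L-lysine, and expression was induced with tetracycline for 24 h. Cells were washed in TB buffer (10 mM HEPES, 150 mM NaCl, 2 mM KCl, 1 mM CaCl₂, 1 mM MgCl₂) and preincubated with compound for 5 min at 37 °C. [³H]5-HT (~1 Ci/mmol) uptake then ran 2 min at room temperature. Uptake was stopped with cold paroxetine-containing buffer, and cells were lysed in 2% SDS and counted by scintillation. Paroxetine-defined non-specific uptake was subtracted, and untreated cells were set as 100% reuptake.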

Compound	EC50 (SH-SY5Y) [µM]	pIC50 [2]	EC50 (HEK293) [µM]	other results
CC(=O)O[C@H]1C(=O)[C@@]2(C)[C@H]([C@H](OC(=O)c3ccccc3)[C@]3(O)C[C@H](OC(=O)[C@H](O)[C@@H](NC(=O)c4ccccc4)c4ccccc4)C(C)=C1C3(C)C)[C@]1(OC(C)=O)CO[C@@H]1C[C@@H]2O [PACLITAXEL]	–	–	–	pIC50 (DG-75): 8.00; IC50 (HL-60): 4 ng/mL (≈ 4.68 nM); pIC50 [1]: 8.00
CSc1ccc(CC(C)NC2CC2)cc1 (centres undefined)	372	6.15	18.6	–
CONC(C)Cc1ccc(SC)cc1 (centres undefined)	2450	6.18	11	–
CCC(Cc1ccc(SC)cc1)NC (centres undefined)	832	6.36	50.1	–
CSc1ccc(CC(C)NCCO)cc1 (centres undefined)	2290	6.06	10	–
CC(N)Cc1ccc(Cl)cc1 (centres undefined)	–	–	–	pIC50 [3]: 6.74; pIC50 [4]: 6.37; pIC50 [5]: 6.68
CC(N)Cc1ccc(S(C)(=O)=O)cc1 (centres undefined)	> 10000	–	> 10000	Activity [6]: 100%; Activity [7]: 100%
CCC(Cc1ccc(SC)cc1)NC1CC1 (centres undefined)	> 10000	6.06	10.7	–
CCSc1ccc(CC(N)CC)cc1 (centres undefined)	53.7	5.89	5.13	–
CCSc1ccc(CC(CC)NO)cc1 (centres undefined)	1820	5.84	11.5	–
C#CCNC(C)Cc1ccc(SC)cc1 (centres undefined)	2340	6.16	24.5	–
CC(N)Cc1ccc(SCCN(C)C)cc1 (centres undefined)	240	4.36	8.71	pEC50 (SH-SY5Y): 6.00
CNC(C)Cc1ccc(SC)cc1 (centres undefined)	1550	6.38	19.5	–
CCNC(C)Cc1ccc(SCC)cc1 (centres undefined)	302	6.32	6.31	–
CCC(Cc1ccc(SC)cc1)NCCOC (centres undefined)	3890	5.55	16.2	–
C=CCNC(C)Cc1ccc(SC)cc1 (centres undefined)	123	6.28	15.5	–
CSc1ccc(CC(C)NC(C)C)cc1 (centres undefined)	1950	5.73	30.9	–
CCCCCSc1ccc(C(N)CC)cc1 (centres undefined)	> 10000	–	2690	Activity [8]: 65%
CCCNC(CC)Cc1ccc(SC)cc1 (centres undefined)	3020	6.21	303	–
COCCNC(C)Cc1ccc(SC)cc1 (centres undefined)	1350	5.45	22.9	–
CC(N)Cc1ccc(SCc2ccccc2)cc1 (centres undefined)	19.5	6.17	2.95	pEC50 (SH-SY5Y): 6.00
CSc1ccc(CC(C)N(C)C)cc1 (centres undefined)	1860	6.28	20	–
